CAL PDZ FP-1: CAL PDZ peptide-binding inhibitors, primary screen, biochemical, fluorescence polarization, Cer-tagged CAL PDZ, HTS. AID 504414, 2011. purified CAL PDZ, TMR-peptide fluorescence polarization, 1 h. 330,000 tested, 0.02% active. inhibition, % at 20 µM. Golgi-associated PDZ and coiled-coil motif-containing protein (Homo sapiens), Q9HD26;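 active = highest replicate inhibition of at least 40%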;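 note: plate controls were DMSO neutral control wells for no effect and unlabeled competitor peptide control wells for full effect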
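material = purified tagged CAL PDZ domain construct (CerCALP) | buffer or medium = sodium phosphate/NaCl buffer pH 7.4 with TCEP, IgG, Thesit | reagent = TMR-labelled reporter peptide T*-PRC34 bound in PDZ groove | incubation = 1 h room-temperature incubation prior to read | measured by = fluorescence polarization (mP) | evaluation = percent inhibition from loss of millipolarization | control set = unlabelled peptide and DMSO controls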
Cneo AK release: Cryptococcus neoformans cell lysis inducers, primary screen, AK release luminescence, single concentration | C. neoformans lysis, adenylate kinase release luminescence, 4 h; normalised: neutral wells 0, clomiphene wells 100 | lysis activity, % at 15 µM | 360,000 tested, 0.2% active;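 active = mean lysis activity across replicates of at least 80%, whatever share of replicates individually reach that level; inactive = mean lysis activity below 80%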
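Material: C. neoformans cells | Amount: Yeast cell density of 5 × 10^6 cells/mL | Medium: Fresh YPD growth medium | Dosing: Single dose | Times: Static 4 h at 37 °C with compound, 1 h detection | Detection: AK luminescence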
CAL PDZ FP-2: untagged CAL PDZ binding inhibitors, primary screen, biochemical, fluorescence polarization, HTS; Golgi-associated PDZ and coiled-coil motif-containing protein (Homo sapiens), Q9HD26; purified CAL PDZ, TMR-peptide fluorescence polarization, 1 h; inhibition, % at 24.9 µM; 300,000 tested, 0.92% active; AID 602252, 2012;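 active = mean inhibition of at least 30% with at least half of replicates also reaching 30%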;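 note: 0% = DMSO neutral control and 100% = excess unlabeled competitor peptide PRC23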
miR-122 sensor: miR-122 Renilla sensor signal increase in Huh7, primary screen, miR-122 inhibitor project, cell-based, single point, plate reader | Huh7 miR-122 Renilla luciferase sensor, 48 h; neutral wells = 0, positive control = 100 | activation (reporter increase), % at 12.5 µM | 340,000 tested, 0.3% active | AID 602342, 2012;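 active = mean replicate activation score at least 90 and every replicate individually at or above 90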;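 note: higher luciferase means less miR-122 activity so hits act as miR-122 inhibitors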
PglD DTNB: C. jejuni PglD acetyltransferase inhibitors, primary screen, biochemical, DTNB colorimetric, single point | AID 602405, 2012 | UDP-N-acetylbacillosamine N-acetyltransferase PglD (Campylobacter jejuni) | purified PglD enzyme, DTNB colorimetric CoA detection | inhibition, % at 12.5 µM | 360,000 tested, 0.098% active; in the data active = inhibition above about 16%, passing the limit was not always enough
Active calls of the source: *; ? = inconclusive; . = no result given; ! = not active in a repeat; [ ] = remark or other dose. An excerpt weighted towards active compounds, which were near 1.1% of everything screened.

SMILES	CAL PDZ FP-1	Cneo AK release	CAL PDZ FP-2	miR-122 sensor	PglD DTNB
O=S(=O)(Nc1cccc(F)c1)c1cccc2nsnc12	-0.1	0.7	-6.5	3.6	-1.8
CN1C(=O)c2cc(NC(=O)c3ccc(F)cc3)ccc2OC[C@H]2O[C@H](CC(=O)O)CC[C@H]21	.	-17.3	.	0.9[16.7 µM]	-1.5
COc1ccc(S(=O)(=O)N2Cc3ccccc3CC2C(=O)O)cc1 (stereo unspecified)	-0.1	2.0	-0.2	-4.7	0.2
Cc1ccccc1NS(=O)(=O)c1cc(C(=O)N2CCc3ccccc3C2)ccc1C	-3.2	.	.	177.0*	.
CCOC(=O)C1CCN(C(=O)CCS(=O)(=O)c2ccc3c(c2)n(C)c(=O)c(=O)n3C)CC1	-1.7	-1.6	52.0*	0.6	-6.2
O=C(O)c1ccc(-c2ccc(OS(=O)(=O)c3ccccc3F)cc2)cc1	-2.7	-2.0	44.8*	11.1	-4.7
Cc1cc(C)n(C(=O)c2cccc(S(=O)(=O)N3CCCCC3)c2)n1	1.6	.	10.7	-6.9	.
COc1cccc(S(=O)(=O)Nc2ccc3c(c2)[C@@H]2C[C@@H](CC(=O)N[C@@H](C)c4ccccc4)O[C@@H](CO)[C@@H]2O3)c1	.	6.6	.	-2.1[16.7 µM]	-0.1
COCC(C)n1c(SCC(=O)NNC(=O)c2ccccc2)nc2ccccc2c1=O (stereo unspecified)	-0.3	0.0	-4.1	-3.0	-6.7
O=C(COC(=O)/C=C/c1ccccc1[N+](=O)[O-])Nc1ccc(S(=O)(=O)N2CCOCC2)cc1	-0.2	0.2	35.2*	4.4	-2.9
COc1ccc(NS(=O)(=O)c2ccc(N3CCOCC3)c(NC(=O)c3cccc(F)c3)c2)cc1	-3.0	.	-4.1	189.8*	.
O=C(COc1ccc(Cl)cc1)Nc1cc(NC(=O)COc2ccc(Cl)cc2)cc(C(=O)O)c1	.	2.5	86.5*	2.2	-1.4
Cc1ccc(C(=O)N2CCCC2)cc1S(=O)(=O)Nc1ccccc1	-0.8	3.7	0.9	24.5	7.3
COc1ccccc1CNS(=O)(=O)c1ccc(-c2cc(C)no2)cc1	-2.1	-2.5	-2.3	?	2.2
COc1cc(NC(=O)CN(C)CCOc2ccccc2)c(C)cc1[N+](=O)[O-]	-0.7	1.1	41.6*	4.7	-1.1
CCN(CC)S(=O)(=O)c1ccc(N2CCOCC2)c(NC(=O)c2cc([N+](=O)[O-])ccc2Cl)c1	-0.9	.	40.1*	.	.
CC(=O)N(C)C[C@@H]1Oc2ncc(C#Cc3ccccc3F)cc2C(=O)N([C@@H](C)CO)C[C@H]1C	.	-3.3	.	13.3[16.7 µM]	40.1
COc1ccc(/C=N/Nc2cc(C)nc3ccc(OC)cc23)c(OC)c1	45.1*	-1.0	18.0	.	-30.2
Fc1ccccc1CNC(=S)NCc1ccc(Cl)cc1	-2.1	194.2*	-1.3	.	0.1
C[C@H]1CN([C@@H](C)CO)C(=O)CCCn2cc(nn2)CO[C@H]1CN(C)Cc1ccc(C(=O)Nc2ccccc2N)cc1	.	-1.0	.	13.5[16.7 µM]	5.0
N#C[C@@H]1[C@H](c2ccc(-c3ccccc3F)cc2)[C@H](CO)N1C(=O)c1ccccn1	.	-2.9	.	.	-1.7
COc1cc(C=C2NC(=O)NC2=O)ccc1O	.	7.6	.	-8.2	.
CC(C)c1nc2cc(C(=O)N(C)C3CCOCC3)ccc2o1	-1.0	4.1	43.5*	.	0.0
CC(C(=O)N1CCN(Cc2ccccc2)CC1)c1ccc([N+](=O)[O-])cc1 (stereo unspecified)	-0.8	.	-3.8	.	.
O=C(Nc1ccc(S(=O)(=O)Nc2nccs2)cc1)c1cc(-c2ccccc2Cl)nc2ccccc12	-2.4	.	-10.7	104.3*	.
SMILES	CAL PDZ FP-1	Cneo AK release	CAL PDZ FP-2	miR-122 sensor	PglD DTNB
C/C(=N\NC(=O)c1cccc(S(=O)(=O)Nc2cccc(Cl)c2)c1)c1cccs1	-2.0	-1.1	-5.3	148.4*	3.8
COc1ccc(S(=O)(=O)Nc2cccc3c2O[C@H](CN(C)Cc2ccc(Cl)c(Cl)c2)[C@@H](C)CN([C@H](C)CO)C3=O)cc1	-1.9	0.8	-3.8	97.7*!	-7.9
O=C(CCn1nc(-c2ccccc2)ccc1=O)N1CCN(c2ccccn2)CC1	-0.6	-0.5	-2.1	-0.2	-6.9
Cc1ccccc1NC(=S)N1CCN(c2ccccc2)CC1	-0.4	1.0	-2.5	.	-1.9
Cc1ccc(CSc2ccc(S(=O)(=O)N3CCOCC3)cn2)cc1	0.3	-0.8	.	1.3	2.0
CCN(CC)S(=O)(=O)c1cc(C(=O)N(C)CC(=O)Nc2ccc(Cl)cc2)ccc1Cl	-1.3	.	-10.7	168.4*	.
Clc1cc(Cl)c2nc(N3CCOCC3)sc2c1	-1.8	-1.2	1.0	2.4	0.9
CC(C)NC(=O)N[C@H]1CC[C@@H](CCNC(=O)C2CC2)O[C@@H]1CO	.	93.2*	.	.	2.5
CC1=C(C(N)=O)C(c2ccc(Cl)cc2Cl)n2ncnc2N1 (stereo unspecified)	-0.2	3.0	38.0*	4.6	-0.8
Nn1c(Cc2ccccc2)nnc1Cc1ccccc1	1.0	-0.6	54.0*	-9.6	-1.6
O=C(NC1CCC1)[C@@H]1[C@@H](CO)[C@@H]2Cn3c(ccc(-c4cncnc4)c3=O)[C@H]1N2CCc1ccccc1	.	2.9	.	-3.2[16.7 µM]	0.2
C[C@@H]1CN([C@H](C)CO)C(=O)c2cc(NC(=O)c3ccccc3)ccc2O[C@@H](C)CCCCO[C@@H]1CN(C)S(=O)(=O)c1cn(C)cn1	.	2.9	.	-1.5[16.7 µM]	0.0
CN(CCOc1ccccc1)CC(=O)Nc1ccc(Cl)cc1[N+](=O)[O-]	-1.1	3.1	24.7	-10.1	0.0
COc1ccc(N2CCN(C(=O)CN3C(=O)NC4(CCCCCC4)C3=O)CC2)cc1	-0.1	1.1	58.7*	.	1.8
O=C1CC(c2ccc3c(c2)OCCO3)Oc2ccccc21 (stereo unspecified)	-0.7	-0.5	-2.7	-3.6	-4.6
O=C(Nc1cccc2ccccc12)/C(=C/c1ccc([N+](=O)[O-])cc1)NC(=O)c1ccccc1	-1.3	-7.7	68.0*	238.0*	0.3
O=C(NNC(=O)c1ccc(Br)s1)c1cccc(S(=O)(=O)N2CCCC2)c1	-0.4	2.2	11.3	.	1.8
O=C(COC(=O)C(CO)NS(=O)(=O)c1ccc(Br)cc1)Nc1ccc2c(c1)OCCO2 (stereo unspecified)	0.4	-0.5	46.6*	1.2	-5.1
CN(Cc1nc2ccccc2[nH]1)C(=O)C1CCC(=O)N(C2CCCC2)C1 (stereo unspecified)	-0.8	0.4	14.2	3.6	3.0
